Results on 18 compounds are retold here after ChEMBL document CHEMBL1123174, “Inhibitors of Bacillus subtilis DNA polymerase III. Influence of modifications in the pyrimidine ring of anilino- and (benzylamino)pyrimidines” (J Med Chem, 1986).

For test [1], the target named is T1, DNA polymerase III PolC-type (Bacillus subtilis (strain 168), UniProt P13267). As to the kind of experiment: Concentration producing 50% inhibition of Bacillus subtilis DNA polymerase III in the absence of dATP using DNA Polymerase assay; NA= Inactive. In outline:
(§1)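 B. subtilis DNA polymerase III assayed as a truncated reaction: the nucleotide competing with the inhibitor class (dGTP or dATP) was omitted from the mix.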

In test [2] the target is T1, DNA polymerase III PolC-type. The test is described as follows: Concentration producing 50% inhibition of Bacillus subtilis […] in the absence using DNA Polymerase assay.
The target is the same in test [3]. As to the kind of experiment: Compound was tested for its inhibitory activity against DNA topoisomerase III Polymerase III using DNA Polymerase assay; IA=Inactive. In outline: as §1
For test [4] the target is unchanged. The test is described as follows: Compound was tested for its inhibitory activity against Bacillus subtilis […] using DNA Polymerase assay; IA=Inactive. In outline: as §1
For test [5] the target is unchanged. As to the kind of experiment: Concentration producing 50% inhibition of Bacillus subtilis DNA polymerase III in the absence of dGTP using DNA Polymerase assay. As to conditions: read-out: Ki; call rule not given here. In outline:
as §1

The target is the same in test [6]. The test is described as follows: Concentration producing 50% inhibition of Bacillus subtilis DNA polymerase III in the absence of dATP using DNA Polymerase assay; NA=Inactive. In outline: as §1
For test [7] the target is unchanged. As to the kind of experiment: Compound was tested for its inhibitory activity against Bacillus subtilis DNA topoisomerase III using DNA Polymerase assay. Summed up: as §1
The target is the same in test [8]. The test is described as follows: Concentration producing 50% inhibition of Bacillus subtilis […] in the presence of dATP using DNA Polymerase assay.
Test [9] has the same target. As to the kind of experiment: Concentration producing 50% inhibition of Bacillus subtilis […] in the presence of dGTP using DNA Polymerase assay.

T1 sequence (P13267 whole entry, the tested form may be a part): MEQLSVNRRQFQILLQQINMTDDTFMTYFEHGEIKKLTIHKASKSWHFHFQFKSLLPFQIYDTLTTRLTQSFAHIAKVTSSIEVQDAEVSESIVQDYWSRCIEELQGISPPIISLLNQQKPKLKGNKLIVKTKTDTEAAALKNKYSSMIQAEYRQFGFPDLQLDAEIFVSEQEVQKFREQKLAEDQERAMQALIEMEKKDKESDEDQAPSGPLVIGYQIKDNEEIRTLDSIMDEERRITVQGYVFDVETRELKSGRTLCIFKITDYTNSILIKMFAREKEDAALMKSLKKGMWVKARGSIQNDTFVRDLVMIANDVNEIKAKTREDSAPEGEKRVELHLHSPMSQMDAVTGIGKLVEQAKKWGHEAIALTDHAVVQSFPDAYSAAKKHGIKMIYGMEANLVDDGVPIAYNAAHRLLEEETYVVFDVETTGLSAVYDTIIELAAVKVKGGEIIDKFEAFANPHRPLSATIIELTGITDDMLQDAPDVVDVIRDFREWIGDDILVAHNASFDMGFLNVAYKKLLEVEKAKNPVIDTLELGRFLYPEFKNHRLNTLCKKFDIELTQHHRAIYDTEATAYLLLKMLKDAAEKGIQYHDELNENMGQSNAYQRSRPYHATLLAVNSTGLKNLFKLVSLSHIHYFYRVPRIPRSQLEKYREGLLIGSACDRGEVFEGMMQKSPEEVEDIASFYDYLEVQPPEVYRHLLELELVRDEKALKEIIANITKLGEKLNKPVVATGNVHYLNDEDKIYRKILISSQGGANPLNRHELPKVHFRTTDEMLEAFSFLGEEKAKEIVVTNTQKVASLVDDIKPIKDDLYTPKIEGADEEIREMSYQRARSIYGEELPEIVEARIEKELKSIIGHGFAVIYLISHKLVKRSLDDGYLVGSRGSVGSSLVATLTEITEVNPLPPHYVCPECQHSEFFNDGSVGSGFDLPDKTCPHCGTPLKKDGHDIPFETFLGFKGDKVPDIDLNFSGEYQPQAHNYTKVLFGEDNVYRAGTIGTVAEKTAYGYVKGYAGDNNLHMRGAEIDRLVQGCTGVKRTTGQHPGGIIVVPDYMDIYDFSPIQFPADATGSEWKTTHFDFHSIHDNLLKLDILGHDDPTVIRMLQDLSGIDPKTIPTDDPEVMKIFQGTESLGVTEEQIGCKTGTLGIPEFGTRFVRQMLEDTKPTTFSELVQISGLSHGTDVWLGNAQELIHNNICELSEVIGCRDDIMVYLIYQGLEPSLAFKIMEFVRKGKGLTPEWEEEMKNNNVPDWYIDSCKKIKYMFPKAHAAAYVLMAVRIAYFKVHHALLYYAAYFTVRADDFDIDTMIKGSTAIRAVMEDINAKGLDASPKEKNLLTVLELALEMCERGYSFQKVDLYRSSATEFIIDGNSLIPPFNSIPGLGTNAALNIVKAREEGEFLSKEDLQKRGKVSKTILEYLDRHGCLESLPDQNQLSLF

On to `Nc1nc(NCc2ccccc2)cc(SCc2ccc(Cl)cc2)n1`, for which the Ki (in general, a dissociation constant, usually derived from enzyme kinetics or from competition with a known ligand) in test [1] was “Not Active”.

Compound `Cc1c(O)nc(O)nc1NCc1ccccc1` gave a Ki in test [2] of 436 µM.

With `O=Nc1c(O)nc(O)nc1NCc1ccccc1`, in [3], the Ki result is “Not Active”.

In the case of `Cc1ccc(Nc2nc(O)nc(O)c2N=O)cc1`, the Ki entry in test [4] was “Not Active”.

Regarding `Cc1ccc(Nc2nc(=O)[nH]c(=O)[nH]2)cc1`, the IC50 in test [5] worked out at 70 µM.

In the case of `CCc1c(O)nc(O)nc1NCc1ccccc1`, the IC50 in test [5] is 2820 µM.

`O=c1nc(NCc2ccccc2)[nH]c(=O)[nH]1`: the IC50 in test [5] is 20 µM.

On to `CCc1c(O)nc(O)nc1Nc1ccc(C)cc1`, for which the Ki result in [6] is on record as “Not Active”.

Take `Nc1nc(Cl)cc(NCc2ccccc2)n1`: the affinity in test [7], expressed as Ki, was 17 µM.

Regarding `O=c1[nH]c(NCc2ccccc2)c(I)c(=O)[nH]1`, the IC50 in test [5] was found to be 9 µM.

On to `Nc1nc(O)cc(NCc2ccccc2)n1`, for which the Ki in [8] came out at 33 µM.

`Cc1ccc(Nc2nc(O)nc(O)c2Br)cc1`: the IC50 in [5] was determined as 14 µM.

`Oc1cc(Nc2ccc3c(c2)CCC3)nc(O)n1`: the Ki in test [9] came out at 0.4 µM.

With `O=c1cc(NCc2ccccc2)[nH]c(=O)[nH]1`, in test [9], the Ki worked out at 7.5 µM.

For the compound `Nc1nc(O)cc(Nc2ccc3c(c2)CCC3)n1`, the Ki in test [8] turned out to be 2 µM.

On to `Cc1ccc(Nc2[nH]c(=O)[nH]c(=O)c2C)cc1`, for which the IC50 in [5] stood at 1580 µM.

For `Oc1nc(O)c(Br)c(NCc2ccccc2)n1`, the IC50 in test [5] is 9 µM.

With `Nc1nc(NCc2ccccc2)cc(SCc2ccccc2)n1`, the Ki result in test [6] was “Not Active”.
